To fix the notation:
B1: tRNA (parent)
chain: CUCUCGGUAGCCAAGUUGGUUUAAGGCGCAAGACUUUAAUUUAUCACUACGAAAUCUUGAGAUCGGGCGUUCGACUCGCCCCCGGGAGAUUUUUUCCUCGAGCAA

This sample holds only a part of the variants without activity.

The variants in this data set derive from B1. Briefly: nonsense suppression (GFP-seq) (ratio to wild type); higher = more function; SUP4oc tRNA, yeast GFP reporter sort-seq. The gist of the method: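 Nonsense suppression (GFPSEQ) is the median GFP/RFP ratio of each sorting bin, weighted by the variant's estimated share of cells in that bin and expressed relative to the unmutated parent tRNA. Yeast strains carried genome-integrated variants of an ochre-suppressor tRNA from a library with ~3% random mutations, plus a galactose-driven GFP ochre reporter and RFP, and were grown in raffinose/galactose medium containing 80 mg/L adenine. Cells were sorted into GFP/RFP bins, each bin was Illumina-sequenced (phred ≥30), and variants were kept only with ≥100 reads and ≥30 cells.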
For the variant CUCUAGGUAGCCAAGUUGUUUUAAGGCGCAAGACUUUAAUUUAUCACUACGAAAGCUUGUGAUCGGGCGUUCGACUCGCCCCCGGGAGAUUUUUUCCUCGAGCAA [C5A G19U U55G A60U], the nonsense suppression was not above 0.026.

As to CUCGCGGUAGCCAAGUUGGUUUAAGGCGCAAGACUUUAAUUUAUCACUACGAAAUCGUGAGAUCGGGCGUUCGACUCGCCCCCGGGAGAUUUUUUCCUCGAGCAA [U4G U57G], the nonsense suppression is 0.0369.

With CUCGCGAUAGCCAAGUUGGUUUAAGGCGCAAGACUUUAAUUUAUCACUACGAAAUCUUGAGAUCGGGCGUUCGACUCGCCCCCGGGAGAUUUUUUCCUCGAGCAA [U4G G7A], the nonsense suppression was 0.0974.

CUCUAGGUAGCCAAGUUUGUUUAAGGCGCAAGACUUUAAUUUAUCACUACGAAAUCUUGAGAUCGGGCGUUCGACCCGCCCCCGGAAGAUUUUUUCCUCGAGCAA [C5A G18U U76C G86A]: the nonsense suppression is not above 0.026.

As for CUCGCGGUAGCCAAGUUGGUUUAAGGCGCAAGACUUUAAUUUAUCACUACGAAAUCUUGAGAUCGGGCGUUCGACUCGCCCCCGCGAGAUUUUUUCCUCGAGCAA [U4G G85C], the nonsense suppression was found to be 0.813.

Consider CUCGCGGUAGCCAAGUUGGUUUAAGGCGCAAGACUUUAAUUUAUCACUACGAAAUCUUGAGAUCGGGCGUACGACUCGCCCCCGGGAGAUUUUUUCCUCGAGCAA [U4G U71A], for which the nonsense suppression was determined as 0.0967.

CUCGCGGUAGCCAAGUUGGUUUAAGGCGCAAGACUUUAAUUUAUCACUACGAAAUCGUGUGAUCGGGCGUUCGACUCGCCCCCGGGAGAUUUUUUCCUCGAGCAA [U4G U57G A60U]: the nonsense suppression was not above 0.026.

Turning to CUCGCGGUAGCCAAGUUGGUUUAAGGCGCAAGACUUUAAUUUAUCACUACGAAAUCUUGAGAUCGGGCGUUCGACUCGUCCCCGGGAGAUUUUUUCCUCGAGCAA [U4G C79U], the nonsense suppression was 0.173.

As for CUCGCGGUAGCCAAGUUGGUUUAAGGCGCAAGACUUUAAUUUAUCACUACGAAAUCUUAAGAUCGGGCGUUCGACUCGCCCCCGGGAGAUUUUUUCCUCGAGCAA [U4G G59A], the nonsense suppression was determined as 0.0506.

For CUCGCGGUAGCCAAGUUGGUUAAAGGCGCAAGACUUUAAUUUAUCACUACGAAAUCUUGAGAUCGGGCGUUCGACUCGCCCCCGGGAGAUUUUUUCCUCGAGCAA [U4G U22A], the nonsense suppression came out at 0.216.

With CUCGCGGUAGCCAAGUUGGUUGAAGGCGCAAGACUUUAAUUUAUCACUACGAAAUCUUGAGAUCGGGCGUUCGACUCGCCCCCGGGAGAUUUUUUCCUCGAGCAA [U4G U22G], the nonsense suppression came out at 0.492.

In the case of CUCUAGGUAGCCAGGUUGGUUUAAGGCGCAAGACUUUAAUUUAUCACUACGAAAUCUUGAGAUCGGGCGUUCGACUCGCCCCCGGGAGAUUUUUUCCUCGAGCAA [C5A A14G], the nonsense suppression was not above 0.026.

CUCGCGGUAGCCAAGUGGGUUUAAGGCGCAAGACUUUAAUUUAUCACUACGAAAUCUUGAGAUCGGGCAUUCGACUCGCCCCCGGGAGAUUUUUUCCUCGAGCAA [U4G U17G G69A]: the nonsense suppression was not above 0.026.

Take CUCUAGGUAGCCAAGUUGGUUUAAGGCGCGAGACUUUAAUUUAUCACUACGAAAUCUUGAGAUCGGGCGUUCGACUCGCCCCCGGGAGAUUUUUUCCUCGAGCAA [C5A A30G]: the nonsense suppression stood at 0.0272.

Take CUCUAGGUAGCCAAGUUGGUUUACGGCGCAAGACUUUAAUUUAUCACUACGAAAUCUUGAGAUCGGGCGUUCGACUCGCCCCCGGGAGAUUUUUUCCUCGAGCAA [C5A A24C]: the nonsense suppression came to 0.0269.

For CUCUAGUUAGCCAAGUCGGUUUAAGGCGCAAGACUUUAAUUUAUCACUACGAAAUCUUGAGAUCGGGCGUUCGACUCGCCCCCGGGAGAUUUUUUCCUCGAGCAA [C5A G7U U17C], the nonsense suppression is not above 0.026.

In the case of CUCGCGGUAGCCAAGUUGGUUUAAGGCGCAAGACUUUAAUUUAUCACUACGAAAUCUUGAGAUCGAGCGUUCGACUCGCCCCCGGGAGAUUUUUUCCUCGAGCAA [U4G G66A], the nonsense suppression was found to be 0.0774.

Regarding CUCGCGGUAGCCAAGUUGGUUUAAGGCGCAAGACUUUAAUUUAUCACUACGAAAUCUUGAAAUCGGGCGUUCGAAUCGCCCCCGGGAGAUUUUUUCCUCGAGCAA [U4G G61A C75A], the nonsense suppression is 0.558.

On to CUCUAGGUAGCCAUGUUGGUUUAAGGCGCAAGCCUUUAAUUUAUCACUACGAAACCUUGAGAUCGGGCGUUCGACUCGCCCCCGGGAGAUUUUUUCCUCGAGCAA [C5A A14U A33C U55C], for which the nonsense suppression was not above 0.026.

With CUCGCAGUAGCCAAGUUGGUUUAAGGCGCAAGACUUUAAUUUAUCACUACGAAAUCUUGAGAUCGGGCGUUCGACUCGCCCCCGGGAGAUUUUUUCCUCGAGCAA [U4G G6A], the nonsense suppression turned out to be 0.0297.

As for CUCGCGGUAGCCAAGUUGGCUUAAGGCGCAAGGCUUUAAUUUAUCACUACGAAAUCUUGAGAUCGGGCGUUCGACUCGCCCCCGGGAGAUUUUUUCCUCGAGCAA [U4G U20C A33G], the nonsense suppression was determined as 0.0309.

Regarding CUCUAGGUAGCCAAGUUGGUUUAAGGCGCACGACUUUAAUUUAUCACUACGAAAUCUUGAGAUCGGGCGUUCGACUCGCCCCCGGGAGAUUUUUUCCUCGAGCAA [C5A A31C], the nonsense suppression is not above 0.026.

CUCUAGGUAGCCAAGUUGGUUUAAGGCGCAAGACUUUAAUUUAUCACUACGAAAUCUUCAGAUCGGGCGUUCGACUCGCCCCCGGGAGAUUUUUUCCUCGAGCAA [C5A G59C]: the nonsense suppression is not above 0.026.

CUCGCGGUAGCCAAGUUGGUUUAAGGCGCAAAGCUUUAAUUUAUCACUACGAAAUCUUGAGAUCGGGCGUUCGACUCGCCCCCGGGAGAUUUUUUCCUCGAGCAA [U4G G32A A33G]: the nonsense suppression was not above 0.026.

On to CUCGCGGUAGCCAAGUUGGUUUAAGGCGCAAGACUUUAAUUUAUCACUACGAAAUCUUGAGAUCGGGCGUUCGACACGCCCCCGGGAGAUUUUUUCCUCGAGCAA [U4G U76A], for which the nonsense suppression was found to be 0.109.

As to CUCGCGGUAGCCAAGUUGGGUAAAGGCGCAAGACUUUAAUUUAUCACUACGAAAUCUUGAGAUCGGGCGUUCGACUCGCCCCCGGGAGAUUUUUUCCUCGAGCAA [U4G U20G U22A], the nonsense suppression stood at 0.21.

Consider CUCGCGGAAGCCAAGUUGGUUUAAGGCGCAAGACUUUAAUUUAUCACUACGAAAUCUUGAGAUCGGGCGUUCGACUCGCCCCCGGGAGAUUUUUUCCUCGAGCAA [U4G U8A], for which the nonsense suppression was not above 0.026.

The record behind these values is the RNAGym collection of RNA variant scans (doi:10.1101/gad.245936.114).
